Assay type in all cases: cell-based
Test [1] addresses T1, Adenosine receptor A2b (Homo sapiens) (UniProt P29275).
T1 sequence (whole entry): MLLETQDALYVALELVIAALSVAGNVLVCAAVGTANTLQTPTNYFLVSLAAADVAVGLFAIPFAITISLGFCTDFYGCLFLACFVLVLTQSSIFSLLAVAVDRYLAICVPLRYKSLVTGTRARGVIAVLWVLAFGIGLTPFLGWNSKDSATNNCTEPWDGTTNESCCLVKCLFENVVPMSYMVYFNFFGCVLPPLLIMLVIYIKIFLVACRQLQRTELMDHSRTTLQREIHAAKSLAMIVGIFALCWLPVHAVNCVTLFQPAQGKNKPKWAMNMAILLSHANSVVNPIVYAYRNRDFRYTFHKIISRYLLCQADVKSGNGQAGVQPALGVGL
Nature of the test: Displacement of [3]DPCPX from human adenosine A2B receptor expressed in HEK293 cells at 1 uM. An outline of the steps: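 At 1 µM test compound: 18 µg membranes, 35 nM [3H]DPCPX, 30 min at 25 °C, Tris/EDTA/MgCl2/benzamidine/adenosine deaminase buffer pH 6.5. Nonspecific binding from 400 µM NECA. Value expressed as % displacement of specific binding, calculated from total, nonspecific and competed dpm.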

In test [2] the target is T2, Adenosine receptor A3 (Homo sapiens) (UniProt P0DMS8).
T2 sequence (whole entry): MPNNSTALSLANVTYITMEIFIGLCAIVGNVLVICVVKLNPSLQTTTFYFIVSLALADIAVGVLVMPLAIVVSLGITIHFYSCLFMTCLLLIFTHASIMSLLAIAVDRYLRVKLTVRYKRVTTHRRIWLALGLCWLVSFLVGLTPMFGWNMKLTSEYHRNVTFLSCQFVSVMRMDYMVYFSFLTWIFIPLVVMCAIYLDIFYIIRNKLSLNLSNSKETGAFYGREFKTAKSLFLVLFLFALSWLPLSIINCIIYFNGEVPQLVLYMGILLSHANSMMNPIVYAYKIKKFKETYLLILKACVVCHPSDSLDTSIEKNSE
Nature of the test: Displacement of [3]NECA from human adenosine A3 receptor expressed in HeLa cells at 1 uM. The essentials:
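At 1 µM test compound, 90 µg membranes were incubated with 30 nM [3H]NECA for 180 min at 25 °C in Tris/EDTA/5 mM MgCl2/adenosine deaminase buffer, pH 7.4. Nonspecific binding with 100 µM (R)-PIA. Result given as % displacement of specific binding.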

For test [3], the target named is T3, Adenosine receptor A1 (Homo sapiens, UniProt P30542).
T3 sequence (P30542 whole entry): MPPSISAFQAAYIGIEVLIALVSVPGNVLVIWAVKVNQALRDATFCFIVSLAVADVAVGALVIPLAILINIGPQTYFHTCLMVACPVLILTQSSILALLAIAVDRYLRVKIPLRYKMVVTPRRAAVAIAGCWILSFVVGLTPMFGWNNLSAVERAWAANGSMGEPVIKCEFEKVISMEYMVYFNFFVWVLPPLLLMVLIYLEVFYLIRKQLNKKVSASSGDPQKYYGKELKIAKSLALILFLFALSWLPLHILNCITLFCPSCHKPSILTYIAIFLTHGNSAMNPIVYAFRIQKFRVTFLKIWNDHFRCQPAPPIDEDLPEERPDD
Nature of the test: Displacement of [3]DPCPX from human adenosine A1 receptor expressed in CHO cells. An outline of the steps: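 Membranes (15 µg) incubated 60 min at 25 °C with 2 nM [3H]DPCPX in 20 mM Hepes, 100 mM NaCl, 10 mM MgCl2, 2 U/mL adenosine deaminase, pH 7.4, plus 6 test concentrations (0.1 nM–1 µM). Nonspecific binding defined with 10 µM (R)-PIA. Filtration on GF/C, 4 ice-cold washes, scintillation counting. Ki from IC50 via Cheng–Prusoff.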

The target of test [4] is T4, Adenosine receptor A2a (Homo sapiens, UniProt P29274). Nature of the test: Displacement of [3]ZM241385 from human adenosine A2A receptor expressed in HeLa cells. The essentials:
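10 µg membranes, 3 nM [3H]ZM241385, 30 min at 25 °C in 50 mM Tris-HCl, 1 mM EDTA, 10 mM MgCl2, 2 U/mL adenosine deaminase, pH 7.4. Six test concentrations (0.1 nM–1 µM). Nonspecific binding from 50 µM NECA. GF/C filtration, four ice-cold washes, scintillation counting. Ki via Cheng–Prusoff.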

Test [5] addresses T4, Adenosine receptor A2a. Nature of the test: Displacement of [3]ZM241385 from human adenosine A2A receptor expressed in HeLa cells at 1 uM. An outline of the steps:
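At 1 µM test compound: 10 µg membranes, 3 nM [3H]ZM241385, 30 min at 25 °C in Tris/EDTA/MgCl2/adenosine deaminase buffer, pH 7.4. Nonspecific binding from 50 µM NECA. Output is % displacement of specific binding, based on total and nonspecific dpm.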

Test [6] deals with T5, Adenosine receptor A1 (Homo sapiens) (UniProt P30542).
T5 sequence (whole entry): T3 sequence (P30542 whole entry)
Nature of the test: Displacement of [3]DPCPX from human adenosine A1 receptor expressed in CHO cells at 1 uM. An outline of the steps: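 Single-point competition at 1 µM test compound: 15 µg membranes, 2 nM [3H]DPCPX, 60 min at 25 °C, Hepes/NaCl/MgCl2/adenosine deaminase buffer pH 7.4. 10 µM (R)-PIA for nonspecific binding. % displacement = (total binding − dpm)×100/(total − nonspecific).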

Test [7] deals with T6, Adenosine receptor A2b (Homo sapiens, UniProt P29275).
T6 sequence (P29275 whole entry): T1 sequence (whole entry)
Nature of the test: Displacement of [3]DPCPX from human adenosine A2B receptor expressed in HEK293 cells. An outline of the steps:
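Membranes (18 µg) incubated 30 min at 25 °C with 35 nM [3H]DPCPX in 50 mM Tris-HCl, 1 mM EDTA, 10 mM MgCl2, 0.1 mM benzamidine, 2 U/mL adenosine deaminase, pH 6.5, plus six concentrations (0.1 nM–1 µM). Nonspecific binding defined with 400 µM NECA. GF/B filtration, six washes with Tris pH 6.5. Ki via Cheng–Prusoff.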

For test [8], the target named is T7, Adenosine receptor A3 (Homo sapiens, UniProt P0DMS8).
T7 sequence (P0DMS8 whole entry): T2 sequence (whole entry)
Nature of the test: Displacement of [3]NECA from human adenosine A3 receptor expressed in HeLa cells. An outline of the steps: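 90 µg membranes, 30 nM [3H]NECA, 180 min at 25 °C in 50 mM Tris-HCl, 1 mM EDTA, 5 mM MgCl2, 2 U/mL adenosine deaminase, pH 7.4. Test compound at six concentrations (0.1 nM–1 µM). Nonspecific binding with 100 µM (R)-PIA. GF/B filtration, six washes, scintillation counting. Ki = IC50/(1 + C/KD).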

T4 sequence (P29274 whole entry): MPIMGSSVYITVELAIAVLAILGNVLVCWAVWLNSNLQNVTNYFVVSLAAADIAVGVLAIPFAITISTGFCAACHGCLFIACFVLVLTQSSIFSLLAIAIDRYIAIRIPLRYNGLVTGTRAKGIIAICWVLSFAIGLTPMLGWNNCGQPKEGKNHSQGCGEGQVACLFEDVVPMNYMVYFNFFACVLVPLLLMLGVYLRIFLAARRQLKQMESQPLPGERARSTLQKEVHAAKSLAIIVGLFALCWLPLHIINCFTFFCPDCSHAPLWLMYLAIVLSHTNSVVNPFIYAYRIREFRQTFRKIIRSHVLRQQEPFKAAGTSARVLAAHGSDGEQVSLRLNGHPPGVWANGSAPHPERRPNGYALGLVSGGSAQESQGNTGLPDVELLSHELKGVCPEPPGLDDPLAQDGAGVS

Take `OCCN(CCO)c1nc2ccccc2n2nc(-c3ccco3)nc12`: the results for the inhibition in test [1] and in test [2] were 46% and 51.7%, respectively. The figures for the Ki in test [3] and in test [4] were 58.9 nM and 110 nM, respectively.

Take `COC(CNc1nc2ccccc2n2nc(-c3ccco3)nc12)OC`: the values for the inhibition in test [5], in test [1] and in test [2] were 20%, 22% and 55.3%, respectively. Further, the Ki in test [3] was 575 nM.

For the molecule `c1ccc(CNc2nc3ccccc3n3nc(-c4ccco4)nc23)cc1`, the inhibition in test [1] was determined as 24%; in test [2], 32.6%. For the same molecule, the Ki in test [3] is 102 nM; in test [4], 302 nM.

As to `O=C(Nc1nc2ccccc2n2nc(-c3ccco3)nc12)c1cccs1`, the inhibition came to 10% in test [5], 21% in test [1] and 52% in test [2]. The same molecule had a Ki in test [3] of 50.1 nM.

As for `CN(C)c1nc2ccccc2n2nc(-c3ccco3)nc12`, the values for the inhibition in test [6], in test [1] and in test [2] were 31.1%, 17% and 50.7%, respectively. Affinity in test [4] was put at a Ki of 309 nM.

`O=C(Nc1nc2ccccc2n2nc(-c3ccco3)nc12)c1ccco1`: the inhibition constant (Ki) in test [3] was 200 nM; in test [4], 398 nM; in test [7], 2510 nM; in test [8], 251 nM.

For `c1ccc(COc2nc3ccccc3n3nc(-c4ccco4)nc23)cc1`, the results for the inhibition in test [6], in test [5] and in test [1] were 13.8%, 38% and 3%, respectively. Also, affinity in test [8] was put at a Ki of 1550 nM.

Take `COCCNc1nc2ccccc2n2nc(-c3ccco3)nc12`: the inhibition in test [1] came out at 32%. Further, the Ki is 302 nM in test [3], 3090 nM in test [4] and 437 nM in test [8].

`OCCN1CCN(c2nc3ccccc3n3nc(-c4ccco4)nc23)CC1`: the inhibition is 24.5% in test [6], 12% in test [5], 3% in test [1] and 24% in test [2].

For the molecule `c1coc(CNc2nc3ccccc3n3nc(-c4ccco4)nc23)c1`, in test [2], the inhibition came out at 57.3%. Moreover, the Ki in test [3] was 33.1 nM; in test [4] it was 490 nM; in test [7], 1740 nM.

Turning to `c1coc(-c2nc3c(N4CCNCC4)nc4ccccc4n3n2)c1`, the inhibition in test [6] came to 12.3%; in test [5], 7%; in test [1], 4%; in test [2], 26.7%.

Regarding `NCC(O)CNc1nc2ccccc2n2nc(-c3ccco3)nc12` (centres undefined), the figures for the inhibition in test [5], in test [1] and in test [2] were 57%, 34% and 43%, respectively. In test [3], this molecule gave a Ki of 141 nM.

As for `CC(=O)Nc1nc2ccccc2n2nc(-c3ccco3)nc12`, the Ki was 112 nM in test [3], 200 nM in test [4], 251 nM in test [7] and 251 nM in test [8].

As for `c1coc(COc2nc3ccccc3n3nc(-c4ccco4)nc23)c1`, the inhibition in test [6] was 55.1%; in test [5], 8%; in test [1], 3%. The same molecule showed a Ki in test [8] of 66.1 nM.

Turning to `CCN(CC)c1nc2ccccc2n2nc(-c3ccco3)nc12`, in test [2], the inhibition stood at 10.4%. For the same molecule, the Ki in test [3] is 135 nM; in test [4] it was 398 nM; in test [7], 2400 nM.

With `O=C(CCc1ccccc1)Nc1nc2ccccc2n2nc(-c3ccco3)nc12`, the Ki was 12.6 nM in test [3], 63.1 nM in test [4], 501 nM in test [7] and 126 nM in test [8].

Turning to `OCCNc1nc2ccccc2n2nc(-c3ccco3)nc12`, the Ki was 3.16 nM in test [3], 63.1 nM in test [4], 123 nM in test [7] and 30.2 nM in test [8].

Consider `COCCCNc1nc2ccccc2n2nc(-c3ccco3)nc12`, for which the inhibition in test [2] was 82%. Further, the Ki was 74.1 nM in test [3], 372 nM in test [4] and 427 nM in test [7].

On to `CC(O)CNc1nc2ccccc2n2nc(-c3ccco3)nc12` (centres undefined), for which the Ki in test [3] was 3.98 nM; in test [4], 47.9 nM; in test [7], 67.6 nM; in test [8], 22.9 nM.

`c1coc(-c2nc3c(OCc4ccoc4)nc4ccccc4n3n2)c1`: the Ki is 537 nM in test [3], 575 nM in test [4], 145 nM in test [7] and 676 nM in test [8].

As to `Nc1nc2ccccc2n2nc(-c3ccco3)nc12`, the Ki was 5.62 nM in test [3], 11.2 nM in test [4], 13.2 nM in test [7] and 331 nM in test [8].

Consider `c1ccc(Nc2nc3ccccc3n3nc(-c4ccco4)nc23)cc1`, for which the inhibition is 49% in test [1] and 71.7% in test [2]. Moreover, the Ki was 45.7 nM in test [3] and 64.6 nM in test [4].

On to `c1ccc(CCNc2nc3ccccc3n3nc(-c4ccco4)nc23)cc1`, for which the inhibition in test [1] was 46%. For the same molecule, the Ki in test [3] was 93.3 nM; in test [4], 51.3 nM; in test [8], 372 nM.

For the molecule `O=C(Cc1ccccc1)Nc1nc2ccccc2n2nc(-c3ccco3)nc12`, the Ki in test [3] was 63.1 nM; in test [4] it was 158 nM; in test [7] it was 251 nM; in test [8] it was 100 nM.

For the molecule `COc1nc2ccccc2n2nc(-c3ccco3)nc12`, the inhibition in test [1] worked out at 28%; in test [2] it was 57.4%. Further, the Ki in test [3] was 331 nM; in test [4], 398 nM.

Regarding `CCOc1nc2ccccc2n2nc(-c3ccco3)nc12`, the inhibition in test [5] amounted to 38%; in test [1], 34%; in test [2] it was 69%. Moreover, in test [3], the affinity corresponds to a Ki of 3720 nM.

Values taken from ChEMBL document CHEMBL1143971, “Synthesis, adenosine receptor binding and 3D-QSAR of 4-substituted 2-(2'-furyl)-1,2,4-triazolo[1,5-a]quinoxalines” (Bioorg Med Chem, 2008).
